For nine compounds, IC50 results are on record in ChEMBL document CHEMBL4130528, “Serotonin Analogues as Inhibitors of Breast Cancer Cell Growth” (ACS Med Chem Lett, 2017).

Assay [1] concerns MDA-MB-231. As to the kind of experiment: Cytotoxicity against human MDA-MB-231 cells assessed as reduction in cell viability by cell titer 96 aqueous one solution based assay. The assay is classed as functional. A digest of the protocol: (§1)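 MDA-MB-231 and MCF-7 breast cancer cells were treated with increasing concentrations of compound. Viability was read by MTS assay, and IC50 values were derived from the concentration–response data.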

Assay [2] relates to MCF7. As to the kind of experiment: Cytotoxicity against human MCF7 cells assessed as reduction in cell viability by cell titer 96 aqueous one solution based assay. The assay is classed as functional. An outline of the steps:
as §1

pIC50: −log10 of the molar value. Where only a bound is given, the exact number is not on record here.

As usually defined, the pIC50 is the IC50 on a negative log10 scale, so that one unit is a factor of ten.

Regarding `CCCCCCCCCCCCCCOc1ccc2[nH]cc(CCN)c2c1`, the pIC50 in assay [1] is 5.32; in assay [2] it was 5.08.

`CCCCCCCCCCCCCCCCOc1ccc2[nH]cc(CCN)c2c1`: the pIC50 in assay [1] is 5.12; in assay [2] it was 4.89.

`CCCCC(CC)COc1ccc2[nH]cc(CCN)c2c1` (stereo not drawn): the pIC50 in assay [1] is 5.09; in assay [2] it was 4.82.

Consider `NCCc1c[nH]c2ccc(OCCCCCCCCCBr)cc12`, for which the pIC50 in assay [1] is 5.00; in assay [2] it was 4.77.

Consider `NCCc1c[nH]c2ccccc12` [TRYPTAMINE], for which the negative logarithm of the IC50 (pIC50) in assay [1] and in assay [2] was less than 4.30 in each case.

On to `CCCCCCCCCCCOc1ccc2[nH]cc(CCN)c2c1`, for which the negative logarithm of the IC50 (pIC50) is 5.36 in assay [1] and 5.21 in assay [2].

On to `CCCCCCCCOc1ccc2[nH]cc(CCN)c2c1`, for which the pIC50 in assay [1] was 5.14; in assay [2], 4.89.

In the case of `CCCCCCCCCOc1cccc2c(CCN)c[nH]c12`, the results for the negative logarithm of the IC50 (pIC50) in assay [1] and in assay [2] were 5.10 and 4.82, respectively.

On to `CCCCCCCCCOc1ccc2[nH]cc(CCN)c2c1`, for which the pIC50 was 5.33 in assay [1] and 5.06 in assay [2].
